{"source": "paper PMC8501901", "about": "(Proceedings of the National Academy of Sciences of the …, 2021)", "key": {"[1]": {"test_system": "MDA-MB-231 breast cancer cells", "experiment": "Cell viability", "format": "cell-based, human", "conditions": "XTT; peptide concentration 10 μM; three independent experiments", "outline": "(§1)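 Cells seeded at 5 × 10^3/well and grown 16 to 24 h. N-terminally myristoylated peptides were added in serum-free medium for 4 h, then serum was replenished for 24 h. XTT absorbance was read and converted to cell number with a per-line standard curve (1.25 to 20 × 10^3 cells plated, assayed after 24 h). At least three repeats, each in triplicate.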"}, "[2]": {"test_system": "U251 MG glioblastoma cancer cells", "experiment": "Cell viability", "format": "cell-based, human", "conditions": "XTT; peptide concentration 10 μM; three independent experiments", "outline": "as §1"}, "PKCθ": {"target": "PKCθ (Homo sapiens, UniProt Q04759)", "sequence (Q04759 whole entry, canonical isoform)": "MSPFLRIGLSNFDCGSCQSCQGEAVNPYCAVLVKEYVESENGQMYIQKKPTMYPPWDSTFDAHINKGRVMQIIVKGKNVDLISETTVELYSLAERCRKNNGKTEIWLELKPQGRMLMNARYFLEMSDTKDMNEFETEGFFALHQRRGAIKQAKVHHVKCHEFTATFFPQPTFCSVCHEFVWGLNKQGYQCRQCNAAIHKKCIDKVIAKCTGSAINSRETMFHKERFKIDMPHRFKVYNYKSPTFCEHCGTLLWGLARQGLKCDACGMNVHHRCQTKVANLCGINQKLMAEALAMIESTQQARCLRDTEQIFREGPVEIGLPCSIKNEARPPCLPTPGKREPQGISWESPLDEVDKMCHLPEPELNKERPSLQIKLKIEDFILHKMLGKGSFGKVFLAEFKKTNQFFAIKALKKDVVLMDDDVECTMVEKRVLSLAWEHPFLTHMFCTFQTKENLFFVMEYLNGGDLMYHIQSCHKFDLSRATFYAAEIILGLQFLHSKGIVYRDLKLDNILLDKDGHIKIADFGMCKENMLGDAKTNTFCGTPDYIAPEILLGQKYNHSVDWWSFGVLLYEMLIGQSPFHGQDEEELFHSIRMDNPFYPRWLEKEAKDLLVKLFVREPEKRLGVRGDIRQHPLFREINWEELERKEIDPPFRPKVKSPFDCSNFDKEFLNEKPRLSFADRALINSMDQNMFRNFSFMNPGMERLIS", "experiment": "In vitro kinase assay, immunoprecipitated PKC, MBP substrate, γ-[32P]ATP", "format": "biochemical", "outline": "(§2)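 Novel PKC isoforms were HA-tagged, expressed in HEK-293T and pulled down with anti-HA beads (100 μg lysate). Reaction 30 min at 32 °C; 32P-MBP read by autoradiography and normalized via HA/MBP immunoblots. Means of three independent experiments.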"}, "[3]": {"test_system": "nontransformed MCF10A cells", "experiment": "Cell viability", "format": "cell-based, human", "conditions": "XTT; peptide concentration 10 μM; three independent experiments", "outline": "as §1"}, "MDA-MB-231 tumors [4]": {"test_system": "MDA-MB-231 tumors", "experiment": "MDA-MB-231 orthotopic breast cancer xenograft in NOD-SCID mice", "format": "in vivo", "conditions": "10 mg/kg intratumor on alternate days; four mice", "outline": "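Female 6–8-wk-old NOD-SCID mice received 4 × 10^6 MDA-MB-231-Luc cells in 100 μL PBS into the mammary fat pad. At ~100 mm3, mice were randomized to PBS, a non-myristoylated control peptide, or test peptide (10 mg/kg), given intratumorally on alternate days. Caliper measurements three times weekly; V = (W2 × L)/2. Endpoint at ~2,000 mm3.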"}, "[5]": {"test_system": "PKC-η (Ser675, Thr655) in MCF-7 cells", "experiment": "Western blot of PKC-η priming-site phosphorylation", "format": "cell-based, human", "conditions": "peptide 10 μM for 4 h, with/without MG132 10 μM, immunoblot"}, "[6]": {"test_system": "MCF-7 breast cancer cells", "experiment": "Cell viability", "format": "cell-based, human", "conditions": "XTT; peptide concentration 10 μM; three independent experiments", "outline": "as §1"}, "PKC-γ": {"test_system": "PKC-γ", "experiment": "In vitro kinase assay, immunoprecipitated PKC, MBP substrate, γ-[32P]ATP", "format": "biochemical", "conditions": "PMA and CaCl2", "outline": "(§3)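 HA-tagged classical PKC was overexpressed in HEK-293T, and lysate (100 μg) was immunoprecipitated with immobilized anti-HA. Incubated 30 min, 32 °C. 32P-MBP detected by SDS-PAGE/autoradiography; HA and MBP then immunoblotted and band signals quantified.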"}, "PKCη": {"target": "PKCη (Homo sapiens, UniProt P24723)", "sequence (P24723 whole entry)": "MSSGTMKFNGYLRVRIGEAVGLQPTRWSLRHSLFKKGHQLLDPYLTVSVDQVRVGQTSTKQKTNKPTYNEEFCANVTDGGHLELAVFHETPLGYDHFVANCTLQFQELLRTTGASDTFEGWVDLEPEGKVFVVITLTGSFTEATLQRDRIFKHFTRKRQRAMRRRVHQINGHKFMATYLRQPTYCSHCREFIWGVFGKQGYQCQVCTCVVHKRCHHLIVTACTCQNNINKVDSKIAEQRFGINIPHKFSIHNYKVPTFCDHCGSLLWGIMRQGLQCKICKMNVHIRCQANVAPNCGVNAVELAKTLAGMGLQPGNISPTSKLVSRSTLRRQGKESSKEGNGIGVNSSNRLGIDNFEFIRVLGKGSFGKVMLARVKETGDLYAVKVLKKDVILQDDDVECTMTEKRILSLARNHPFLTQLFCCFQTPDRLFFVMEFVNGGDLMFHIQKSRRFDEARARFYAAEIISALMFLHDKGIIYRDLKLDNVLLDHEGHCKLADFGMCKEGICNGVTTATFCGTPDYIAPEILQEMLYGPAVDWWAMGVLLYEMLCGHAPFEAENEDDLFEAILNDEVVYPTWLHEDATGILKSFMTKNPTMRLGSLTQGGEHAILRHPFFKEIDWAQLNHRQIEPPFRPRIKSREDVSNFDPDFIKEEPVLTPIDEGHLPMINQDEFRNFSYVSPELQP", "experiment": "In vitro kinase assay, immunoprecipitated PKC, MBP substrate, γ-[32P]ATP", "format": "biochemical", "conditions": "for inhibition of kinase activity of PKCη: even at 10 μΜ peptide, MBP substrate", "outline": "as §2"}, "MDA-MB-231 tumors [7]": {"test_system": "MDA-MB-231 tumors", "experiment": "MDA-MB-231 orthotopic breast cancer xenograft in NSG mice", "format": "in vivo"}, "MCF-7 cells [8]": {"test_system": "MCF-7 cells", "experiment": "Western blot of DNA damage response markers and PKC-η after etoposide", "format": "cell-based, human", "conditions": "peptide 2 μM, etoposide 50 μM", "outline": "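MCF-7 treated with peptides (2 μM), then etoposide (50 μM). Lysed 30 min after etoposide addition, then Western blot with specific antibodies for phospho-γ-H2AX, Chk1, Chk2, ATM and ATR; Hsp90 and β-actin as loading controls. A non-myristoylated, cell-impermeant peptide served as control. Three independent experiments.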"}, "PKCε": {"target": "T1, PKCε (Homo sapiens, UniProt Q02156)", "T1 sequence (Q02156 1-737)": "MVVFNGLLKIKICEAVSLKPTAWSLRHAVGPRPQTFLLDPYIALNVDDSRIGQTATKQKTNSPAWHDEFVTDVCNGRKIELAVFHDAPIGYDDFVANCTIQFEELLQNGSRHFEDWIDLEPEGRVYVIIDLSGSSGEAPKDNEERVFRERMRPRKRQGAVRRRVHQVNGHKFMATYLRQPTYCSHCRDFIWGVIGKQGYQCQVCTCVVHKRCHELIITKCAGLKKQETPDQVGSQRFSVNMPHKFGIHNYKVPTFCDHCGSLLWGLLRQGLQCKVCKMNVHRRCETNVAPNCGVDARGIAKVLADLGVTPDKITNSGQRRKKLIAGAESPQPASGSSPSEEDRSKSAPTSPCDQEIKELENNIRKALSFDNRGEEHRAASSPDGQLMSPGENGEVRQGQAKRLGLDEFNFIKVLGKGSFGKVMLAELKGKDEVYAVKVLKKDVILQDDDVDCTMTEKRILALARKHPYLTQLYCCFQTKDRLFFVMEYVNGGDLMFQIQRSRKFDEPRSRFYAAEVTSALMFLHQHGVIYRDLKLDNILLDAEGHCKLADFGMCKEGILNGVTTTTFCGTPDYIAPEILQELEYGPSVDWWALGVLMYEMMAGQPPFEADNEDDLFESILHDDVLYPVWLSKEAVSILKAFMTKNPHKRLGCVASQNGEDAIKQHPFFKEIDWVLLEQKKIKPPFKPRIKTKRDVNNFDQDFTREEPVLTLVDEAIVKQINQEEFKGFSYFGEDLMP", "experiment": "In vitro kinase assay, immunoprecipitated PKC, MBP substrate, γ-[32P]ATP", "format": "biochemical", "outline": "as §2"}, "PKC-α": {"test_system": "PKC-α", "experiment": "In vitro kinase assay, immunoprecipitated PKC, MBP substrate, γ-[32P]ATP", "format": "biochemical", "conditions": "PMA and CaCl2", "outline": "as §3"}, "MCF-7 cells [9]": {"test_system": "MCF-7 cells", "experiment": "Cell death with etoposide-induced DNA damage", "format": "cell-based, human", "conditions": "uPEP2 2 μM followed by etoposide 50 μM for 48 h, means of at least three experiments"}, "PKCδ": {"target": "PKCδ (Homo sapiens, UniProt Q05655)", "sequence (Q05655 whole entry)": "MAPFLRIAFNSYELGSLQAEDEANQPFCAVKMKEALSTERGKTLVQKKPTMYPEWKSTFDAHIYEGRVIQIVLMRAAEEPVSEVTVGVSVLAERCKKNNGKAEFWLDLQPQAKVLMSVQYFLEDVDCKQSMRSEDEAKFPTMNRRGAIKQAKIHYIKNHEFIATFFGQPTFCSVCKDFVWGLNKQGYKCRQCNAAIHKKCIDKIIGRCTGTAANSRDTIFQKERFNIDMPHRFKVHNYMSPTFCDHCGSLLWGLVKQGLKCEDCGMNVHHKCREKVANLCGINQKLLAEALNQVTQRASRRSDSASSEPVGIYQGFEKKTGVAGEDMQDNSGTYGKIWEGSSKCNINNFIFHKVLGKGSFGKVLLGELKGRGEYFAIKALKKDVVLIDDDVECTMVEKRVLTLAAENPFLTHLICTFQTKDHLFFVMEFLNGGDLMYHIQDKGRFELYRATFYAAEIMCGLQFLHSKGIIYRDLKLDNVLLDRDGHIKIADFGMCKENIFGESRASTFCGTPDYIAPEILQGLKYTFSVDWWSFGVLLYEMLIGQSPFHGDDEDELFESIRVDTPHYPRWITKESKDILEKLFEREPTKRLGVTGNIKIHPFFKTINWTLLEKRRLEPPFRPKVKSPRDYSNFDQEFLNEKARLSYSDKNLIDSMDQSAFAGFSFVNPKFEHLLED", "experiment": "In vitro kinase assay, immunoprecipitated PKC, MBP substrate, γ-[32P]ATP", "format": "biochemical", "outline": "as §2"}, "PKC-ζ": {"test_system": "PKC-ζ", "experiment": "In vitro kinase assay, immunoprecipitated PKC, MBP substrate, γ-[32P]ATP", "format": "biochemical", "outline": "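Atypical isoform, HA-tagged and overexpressed in HEK-293T; anti-HA immunoprecipitate from 100 μg lysate. Autoradiography of 32P-MBP after SDS-PAGE, with anti-HA and anti-MBP immunoblots for quantification.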"}, "PKC-ε": {"test_system": "PKC-ε", "experiment": "Kinase assay with the peptide as substrate", "format": "biochemical", "conditions": "γ-ATP"}, "PKC-η": {"test_system": "PKC-η", "experiment": "Kinase assay with the peptide as substrate", "format": "biochemical", "conditions": "γ-ATP"}}, "note": "Where a SMILES comes first, the peptide text is derived from it. Where no end group is shown, it is not given here. The star is where a group is joined. Myristoyl = CCCCCCCCCCCCCC(=O)*"}
{"compound": "CCCCCCCCCCCCCC(=O)N[C@@H](CCSC)C(=O)N[C@@H](C)C(=O)N[C@@H](CO)C(=O)N[C@@H](CCCNC(=N)N)C(=O)NCC(=O)N[C@@H](C)C(=O)N[C@@H](CC(C)C)C(=O)N[C@@H](CCCNC(=N)N)C(=O)N[C@@H](CCCNC(=N)N)C(=O)N[C@@H](CS)C(=O)N[C@@H](CC(C)C)C(=O)N[C@@H](CO)C(=O)N1CCC[C@H]1C(=O)NCC(=O)N[C@@H](CC(C)C)C(=O)N1CCC[C@H]1C(=O)N[C@@H](CCCNC(=N)N)C(=O)N[C@@H](CC(C)C)C(=O)N[C@@H](CC(C)C)C(=O)N[C@@H](Cc1c[nH]cn1)C(=O)N[C@@H](CC(C)C)C(=O)N[C@@H](CO)C(=O)N[C@@H](CCCNC(=N)N)C(=O)NCC(=O)N[C@@H](CC(C)C)C(=O)N[C@@H](C)C(N)=O", "note": "[uPEP2] (Myristoyl-MASRGALRRCLSPGLPRLLHLSRGLA-NH2)", "values": [{"measurement": "cell viability of MDA-MB-231", "setting": "[1]", "value": "reduces cell viability"}, {"measurement": "cell viability of U251 MG", "setting": "[2]", "value": "reduces cell viability"}, {"measurement": "IC50", "setting": "PKCθ", "value": "~2000", "unit": "nM"}, {"measurement": "cell viability of MCF10A", "setting": "[3]", "value": "did not affect"}, {"measurement": "growth (volume) of MDA-MB-231 tumors in NOD-SCID mice", "setting": "MDA-MB-231 tumors [4]", "value": "inhibited the growth"}, {"measurement": "phosphorylation of PKC-η priming sites Ser675 and Thr655", "setting": "[5]", "value": "diminished"}, {"measurement": "cell viability of MCF-7", "setting": "[6]", "value": "reduces cell viability"}, {"measurement": "effect on kinase activity of PKC-γ (classical)", "setting": "PKC-γ", "value": "did not affect"}, {"measurement": "IC50", "setting": "PKCη", "value": "~2000", "unit": "nM"}, {"measurement": "breast tumor mass, NSG mice", "setting": "MDA-MB-231 tumors [7]; 10 mg/kg intratumor on alternate days, five animals/group", "value": "significantly attenuates"}, {"measurement": "growth (volume) of MDA-MB-231 tumors in NSG mice", "setting": "MDA-MB-231 tumors [7]; 10 mg/kg intratumor on alternate days, five mice/group", "value": "inhibited the growth"}, {"measurement": "expression levels of classical PKC-α, PKC-γ and atypical PKC-ζ in tumors", "setting": "MDA-MB-231 tumors [7]; immunoblot of tumor extracts", "value": "not affected"}, {"measurement": "protein levels of novel PKC-η and PKC-ε in tumors", "setting": "MDA-MB-231 tumors [7]; immunoblot of tumor extracts, NSG and NOD-SCID mice", "value": "lower protein levels"}, {"measurement": "phosphorylation of PKC substrates in tumors", "setting": "MDA-MB-231 tumors [7]; phospho-(Ser) PKC substrate antibody, tumors grown in NSG or NOD-SCID mice", "value": "lower"}, {"measurement": "apoptosis in tumors (TUNEL assay)", "setting": "MDA-MB-231 tumors [7]; tumor tissue slides at end of experiment", "value": "increased apoptosis"}, {"measurement": "PKC-η protein in etoposide-treated cells", "setting": "MCF-7 cells [8]", "value": "enhanced degradation"}, {"measurement": "etoposide-promoted phosphorylation of ATM, ATR, Chk1 and Chk2", "setting": "MCF-7 cells [8]; lysis 30 min after etoposide", "value": "markedly decreased"}, {"measurement": "phosphorylation of γ-H2AX upon etoposide", "setting": "MCF-7 cells [8]; lysis 30 min after etoposide", "value": "markedly increased"}, {"measurement": "IC50", "setting": "PKCε", "value": "~2000", "unit": "nM"}, {"measurement": "effect on kinase activity of PKC-α (classical)", "setting": "PKC-α", "value": "did not affect"}, {"measurement": "cell death in the presence of both agents (uPEP2 and etoposide)", "setting": "MCF-7 cells [9]", "value": "95 to 100", "unit": "%"}, {"measurement": "IC50", "setting": "PKCδ", "value": "~2000", "unit": "nM"}, {"measurement": "effect on kinase activity of PKC-ζ (atypical)", "setting": "PKC-ζ", "value": "did not affect"}]}
{"compound": "Myr-MASRGS/TLRRCLSPGLPRLLHLSRGLA [uPEP2[A6S]]", "values": [{"measurement": "phosphorylation of the peptide as substrate of PKC-ε", "setting": "PKC-ε", "value": "excellent substrate"}, {"measurement": "phosphorylation of the peptide as substrate of PKC-η", "setting": "PKC-η", "value": "excellent substrate"}]}
{"compound": "Myristoyl-CLSPGLPRLLHLSRGLA [uPEP2(10–26)]", "values": [{"measurement": "inhibition of kinase activity of PKCη", "setting": "PKCη", "value": "weak inhibitory effects"}]}
{"compound": "Myristoyl-MASRGALRRCLSPGLPR [uPEP2(1–17)]", "values": [{"measurement": "cell viability of MDA-MB-231", "setting": "[1]", "value": "partial inhibition"}]}
{"compound": "Myristoyl-MLLHLSRGLA [uPEP2(18–26)]", "values": [{"measurement": "cell viability of MDA-MB-231", "setting": "[1]", "value": "less effective"}, {"measurement": "cell viability of U251 MG", "setting": "[2]", "value": "less effective"}, {"measurement": "cell viability of MCF-7", "setting": "[6]", "value": "less effective"}]}
{"compound": "Myristoyl-TRKRQRAMRRVHQING [η-PS, reference compound]", "values": [{"measurement": "cell viability of MDA-MB-231", "setting": "[1]", "value": "less effective"}, {"measurement": "cell viability of U251 MG", "setting": "[2]", "value": "less effective"}, {"measurement": "cell viability of MCF-7", "setting": "[6]", "value": "less effective"}, {"measurement": "inhibition of kinase activity of PKCη", "setting": "PKCη", "value": "weak inhibitory effects"}]}
